Results taken from ChEMBL document CHEMBL1125624, “Identification and exploitation of the sigma-opiate pharmacophore” (J Med Chem, 1991).

Molecular target: Sigma non-opioid intracellular receptor 1 (Rattus norvegicus, UniProt Q9R0C9)
Assay: Binding affinity towards sigma opioid receptor was determined in rat cerebral homogenate using [3H]haloperidol as radioligand
Summary of the method: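 Male Sprague-Dawley rat cerebellum was homogenized in 50 mM Tris-HCl pH 7.7 and spun at 39000g for 15 min, three times in all. At least nine competitor concentrations were run with 1 nM [3H]haloperidol plus 25 nM spiperone (to block D2) on 3 mg wet-weight tissue for 90 min. Nonspecific binding was taken with 10 µM DTG. GF/C filtration, scintillation counting; Ki ± SEM, minimum three determinations.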

Sequence of Sigma non-opioid intracellular receptor 1 (Q9R0C9 whole entry): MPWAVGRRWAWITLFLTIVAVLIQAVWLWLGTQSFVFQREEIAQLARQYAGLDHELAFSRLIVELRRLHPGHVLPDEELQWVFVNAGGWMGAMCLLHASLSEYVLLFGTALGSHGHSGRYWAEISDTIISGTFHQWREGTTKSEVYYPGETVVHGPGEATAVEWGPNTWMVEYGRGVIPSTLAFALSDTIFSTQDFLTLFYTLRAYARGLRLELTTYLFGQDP

Compound	Ki [nM]
C[C@H](Cc1ccccc1)NCCOc1ccccc1	32
CC(N)Cc1ccccc1 (racemic) [AMPHETAMINE]	> 50000
C[C@@H](Cc1ccccc1)N(C)CCc1ccccc1	16
C[C@H](Cc1ccccc1)NCCC(=O)c1ccccc1	73
C[C@H](Cc1ccccc1)NCc1ccccc1 [N-BENZYLAMPHETAMINE]	103
C[C@H](Cc1ccccc1)NCC1CC1	664
CC(Cc1ccccc1)NCCCCc1ccccc1 (racemic)	3.9
C[C@H](Cc1ccccc1)NCCc1ccccc1	46
C[C@H](Cc1ccccc1)NCCCc1ccccc1	14
C[C@@H](Cc1ccccc1)NCCc1ccccc1	4.8
